# Assay results taken from ChEMBL document CHEMBL3871269, “Conjugates of podophyllotoxin and norcantharidin as dual inhibitors of topoisomeraseⅡ and protein phosphatase 2A” (Eur J Med Chem, 2016).
# Calls of active or inactive are those of the source. No cut-off for these calls is given here.
# Key:
# [1] = tested on: HepG2; assay: Inhibition of PP2A in human HepG2 cells assessed as residual activity by measuring phosphopeptide substrate level at 1 uM using RRAT(pT)VA as substrate preincubated for 24 hrs followed by substrate addition measured after 30 mins by molybdate dye based assay relative to control; type: cell-based
# Summary of the method: (§1)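 HepG2 cells treated 24 h in six-well plates, lysed, endogenous phosphate removed. Lysate incubated 30 min at 37 °C with phosphopeptide RRAT(pT)VA (5 μL of 1 mM). Stopped with molybdate dye mix; A600 after 15 min. Activity from phosphate standard curve, expressed relative to untreated control; mean ± SD.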
# [2] = Cytotoxicity against human HeLa cells measured after 48 hrs by MTT assay; type: functional, cell-based
# Summary of the method: (§2)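 MTT growth assay; cells seeded at 5×10³/well in RPMI1640 with 10% heat-inactivated FBS, attached 4–6 h, then exposed to five concentrations (0.01–100 μM, compounds dissolved in saline) for 48 h at 37 °C, 5% CO₂. MTT added for 4 h, formazan dissolved in DMSO, absorbance read at 490 nm. IC50 taken from log plot of percent of control versus concentration; means ± SD of triplicate experiments.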
# [3] = Cytotoxicity against human A549 cells measured after 48 hrs by MTT assay; type: functional, cell-based; details: A549, 48 h; summary of the method: as §2
# [4] = tested on: HepG2; assay: Induction of cell cycle arrest in human HepG2 cells assessed as decrease in G1 phase at 0.5 to 1 uM measured after 24 hrs by propidium iodide staining based flow cytometry; type: functional
# Summary of the method: (§3)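 HepG2 cells exposed 24 h to 0, 0.5 or 1 μM. (1–5)×10⁵ cells harvested, PBS-washed, fixed in 70% ice-cold ethanol at least overnight. Stained 15 min in dark with 1% Triton X-100, 0.01% RNase, 0.05% PI. Cell-cycle distribution by flow cytometry.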
# [5] = tested on: HepG2; assay: Induction of cell cycle arrest in human HepG2 cells assessed as increase in cyclin cdc-2 expression measured after 24 hrs by western blot method; type: functional, cell-based
# Summary of the method: (§4)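 HepG2 cells grown 24 h in flasks, then treated with 0, 0.5 or 1 μM for 24 h. Lysis in Tris/NP-40/SDS buffer with protease inhibitors; Bradford protein assay. 30 μg protein on 10% or 12% SDS-PAGE, PVDF transfer, milk block 2 h. Cyclin B1 or cdc2 antibodies (1:500–1:1000) overnight at 4 °C, then secondary. β-actin loading control.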
# [6] = tested on: HepG2; assay: Inhibition of PP2A in human HepG2 cells assessed as reduction in phosphopeptide substrate level using RRAT(pT)VA as substrate preincubated for 24 hrs followed by substrate addition measured after 30 mins by molybdate dye based assay; type: cell-based; summary of the method: as §1
# [7] = tested on: HepG2; assay: Induction of cell cycle arrest in human HepG2 cells assessed as accumulation at G2/M phase at 0.5 uM measured after 24 hrs by propidium iodide staining based flow cytometry (reference value: 9.4%); type: functional
# [8] = organism: Homo sapiens; assay: Inhibition of human topoisomerase-2 catalytic activity assessed as reduction in pBR322 supercoiled DNA relaxation up to 100 uM measured after 60 mins by ethidium bromide staining agarose gel electrophoresis
# Summary of the method: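 Relaxation assay with supercoiled pBR322 (250 ng/μL) and topoisomerase II (4 units) in kit buffer, 20 μL, 60 min at 37 °C. Compound at 50 or 100 μM. Stopped with 10% SDS, proteinase K, chloroform/isoamyl alcohol extraction. Run on 1% agarose in TAE pH 8.0, ethidium bromide stained.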
# [9] = tested on: HepG2; assay: Induction of cell cycle arrest in human HepG2 cells assessed as decrease in G1 phase by propidium iodide staining based flow cytometry; type: functional; details: TDE = time-dependent effect; summary of the method: as §3
# [10] = Cytotoxicity against human HCT8 cells measured after 48 hrs by MTT assay; type: functional, cell-based; details: HCT-8, 48 h; summary of the method: as §2
# [11] = tested on: HepG2; assay: Induction of cell cycle arrest in human HepG2 cells assessed as increase in cyclin B1 expression measured after 24 hrs by western blot method; type: functional, cell-based; summary of the method: as §4
# [12] = tested on: HepG2; assay: Induction of cell cycle arrest in human HepG2 cells assessed as accumulation at G2/M phase at 1 uM measured after 24 hrs by propidium iodide staining based flow cytometry (reference value: 9.4%); type: functional
# [13] = Octanol-water partition coefficient, log P of the compound; type: physicochemical
# Summary of the method: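 Partition coefficient P = compound concentration in 1-octanol / compound concentration in water.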
# [14] = organism: Bos taurus; assay: Binding affinity to calf thymus DNA at 1 uM at pH 7.2 measured after 5 mins by fluorescence spectroscopic method
# Summary of the method: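 CT DNA titrated (0–5 μM) into 1 μM compound in pH 7.2 PBS, equilibrated 5 min at 25 °C. Excitation at 318 nm, emission recorded over 280–400 nm. CT DNA samples in PBS at matching concentrations served as blanks.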
# [15] = tested on: HepG2; assay: Induction of cell cycle arrest in human HepG2 cells assessed as accumulation at G2/M phase measured after 24 hrs by propidium iodide staining based flow cytometry; type: functional; summary of the method: as §3
# [16] = tested on: HepG2; assay: Induction of cell cycle arrest in human HepG2 cells assessed as increase in cyclin B1 expression at 0.5 to 1 uM measured after 24 hrs by western blot method; type: functional, cell-based; summary of the method: as §4
# [17] = tested on: HepG2; assay: Inhibition of PP2A in human HepG2 cells assessed as residual activity by measuring phosphopeptide substrate level at 2 uM using RRAT(pT)VA as substrate preincubated for 24 hrs followed by substrate addition measured after 30 mins by molybdate dye based assay relative to control; type: cell-based; summary of the method: as §1
# [18] = Inhibition of human RBC PP2A assessed as reduction in free phosphate ion release using Lys-Arg-pThr-Ile-Arg as substrate preincubated for 10 mins followed by substrate addition measured after 60 mins by malachite green method
# Summary of the method: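 Purified PP2A (0.6 mU/well) preincubated with inhibitor 10 min at 37 °C. Reaction started with 200 μM Lys-Arg-pThr-Ile-Arg in 50 mM Tris-HCl pH 7.0, 100 μM CaCl₂; 60 min at room temperature. Released phosphate read by malachite green at 650 nm after 10 min; enzyme-plus-buffer blanks. IC50 from dose–response; mean of three independent experiments in duplicate.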
# [19] = tested on: HepG2; assay: Inhibition of PP2A in human HepG2 cells assessed as residual activity by measuring phosphopeptide substrate level at 5 uM using RRAT(pT)VA as substrate preincubated for 24 hrs followed by substrate addition measured after 30 mins by molybdate dye based assay relative to control; type: cell-based; summary of the method: as §1
# [20] = Cytotoxicity against human WI38 cells measured after 48 hrs by MTT assay; type: toxicity, cell-based, WI-38
# Summary of the method: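 MTT growth inhibition in WI-38 lung fibroblasts. Cells seeded at 5×10³/well in RPMI1640 with 10% heat-inactivated FBS, attached 4–6 h, then exposed 48 h at 37 °C, 5% CO₂ to five concentrations (0.01–100 μM, saline-dissolved). MTT 4 h, DMSO solubilisation, A490. IC50 from log plot of percent control vs concentration; triplicate, mean ± SD.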
# [21] = Cytotoxicity against human HepG2 cells measured after 48 hrs by MTT assay; type: functional, cell-based; details: HepG2, 48 h; summary of the method: as §2
# [22] = organism: Homo sapiens; assay: Inhibition of human topoisomerase-2 catalytic activity assessed as reduction in pBR322 supercoiled DNA relaxation at 100 uM measured after 60 mins by ethidium bromide staining agarose gel electrophoresis
# Summary of the method: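 Kit-based relaxation assay: supercoiled pBR322 plasmid DNA (250 ng/μL) with topoisomerase II (4 units) in kit assay buffer, 20 μL final, 60 min at 37 °C. Reaction stopped with 10% SDS, proteinase K treated, chloroform/isoamyl alcohol (24:1) extracted. Products resolved on 1% agarose in TAE (pH 8.0), ethidium bromide stained. Test concentrations 50 and 100 μM.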
Compound,IC50 [2],IC50 [3],IC50 [10],logP ([13]; read-out: logP),IC50 [18],IC50 at 48 h [20],IC50 [21],other results
COc1cc([C@@H]2c3cc4c(cc3[C@@H](NC(=O)CCCN3C(=O)C5C6CCC(O6)C5C3=O)[C@H]3COC(=O)[C@H]23)OCO4)cc(OC)c1O (stereo partly drawn),4.33 µM,4.57 µM,3.48 µM,0.68,0.49 µM,> 100 µM,< 0.01 µM,Activity [1]: 73%; Activity [4]: Active; Activity [5]: Dose-dependent effect; inhibition [6]: Dose-dependent effect; Activity [7]: 27.6%; inhibition [8]: Active; Activity [9]: Tde; Activity [11]: Dose-dependent effect; Activity [12]: 58.6%; Activity [14]: Active; Activity [15]: Dose-dependent effect; Activity [16]: Active; Activity [17]: 32%; Activity [19]: 27%
COc1cc([C@@H]2c3cc4c(cc3[C@@H](NC(=O)[C@H](Cc3ccccc3)N3C(=O)C5C6CCC(O6)C5C3=O)[C@H]3COC(=O)[C@H]23)OCO4)cc(OC)c1O (stereo partly drawn),16 µM,14.1 µM,11.6 µM,2.27,> 100 µM,29.6 µM,5.53 µM,
COc1cc([C@@H]2c3cc4c(cc3[C@@H](NC(=O)[C@H](c3ccccc3)N3C(=O)C5C6CCC(O6)C5C3=O)[C@H]3COC(=O)[C@H]23)OCO4)cc(OC)c1O (stereo partly drawn),28.5 µM,7.03 µM,15.3 µM,1.99,> 100 µM,26.7 µM,1.98 µM,
CC[C@H](C)[C@@H](C(=O)N[C@@H]1c2cc3c(cc2[C@@H](c2cc(OC)c(O)c(OC)c2)[C@H]2C(=O)OC[C@@H]21)OCO3)N1C(=O)C2C3CCC(O3)C2C1=O (stereo partly drawn),2.52 µM,10.1 µM,23.6 µM,1.91,75.7 µM,65.2 µM,3.21 µM,
COc1cc([C@@H]2c3cc4c(cc3[C@@H](NC(=O)[C@H](CC(C)C)N3C(=O)C5C6CCC(O6)C5C3=O)[C@H]3COC(=O)[C@H]23)OCO4)cc(OC)c1O (stereo partly drawn),> 100 µM,8.11 µM,21.4 µM,1.83,> 100 µM,21.9 µM,10.5 µM,
COc1cc([C@@H]2c3cc4c(cc3[C@@H](NC(=O)[C@H](Cc3cc5ccccc5[nH]3)N3C(=O)C5C6CCC(O6)C5C3=O)[C@H]3COC(=O)[C@H]23)OCO4)cc(OC)c1O (stereo partly drawn),2.35 µM,12 µM,15.2 µM,1.69,58.3 µM,72.4 µM,6.84 µM,
COc1cc([C@@H]2c3cc4c(cc3[C@@H](O[C@@H]3O[C@@H]5CO[C@@H](C)O[C@H]5[C@H](O)[C@H]3O)[C@H]3COC(=O)[C@H]23)OCO4)cc(OC)c1O [ETOPOSIDE],13.5 µM,29.7 µM,10 µM,,,17.6 µM,5.21 µM,inhibition [22]: Active; logP [13]: 2.74
COc1cc([C@@H]2c3cc4c(cc3[C@@H](NC(=O)CCN3C(=O)C5C6CCC(O6)C5C3=O)[C@H]3COC(=O)[C@H]23)OCO4)cc(OC)c1O (stereo partly drawn),10.8 µM,6.21 µM,17.2 µM,0.41,9.52 µM,> 100 µM,8.42 µM,
COc1cc([C@@H]2c3cc4c(cc3[C@@H](NC(=O)CN3C(=O)C5C6CCC(O6)C5C3=O)[C@H]3COC(=O)[C@H]23)OCO4)cc(OC)c1O (stereo partly drawn),1.65 µM,5.47 µM,17.1 µM,0.13,0.68 µM,33.5 µM,0.14 µM,
COc1cc([C@@H]2c3cc4c(cc3[C@@H](NC(=O)[C@H](CCSC)N3C(=O)C5C6CCC(O6)C5C3=O)[C@H]3COC(=O)[C@H]23)OCO4)cc(OC)c1O (stereo partly drawn),2.82 µM,6.12 µM,12.3 µM,0.93,1.29 µM,30.4 µM,7.04 µM,
COc1cc([C@@H]2c3cc4c(cc3[C@@H](NC(=O)c3ccc(N5C(=O)C6C7CCC(O7)C6C5=O)cc3)[C@H]3COC(=O)[C@H]23)OCO4)cc(OC)c1O (stereo partly drawn),2.61 µM,3.42 µM,3.12 µM,2.06,3.63 µM,46.5 µM,0.1 µM,
COc1cc([C@@H]2c3cc4c(cc3[C@@H](NC(=O)[C@H](C)N3C(=O)C5C6CCC(O6)C5C3=O)[C@H]3COC(=O)[C@H]23)OCO4)cc(OC)c1O (stereo partly drawn),15.1 µM,44.5 µM,16.9 µM,0.62,> 100 µM,35.6 µM,13.7 µM,
O=C1OC(=O)C2C3CCC(O3)C12 (stereo not drawn) [DEMETHYL-CANTHARIDIN],,12.2 µM,,,0.48 µM,26.7 µM,,
COc1cc([C@@H]2c3cc4c(cc3[C@@H](NC(=O)[C@H](C(C)C)N3C(=O)C5C6CCC(O6)C5C3=O)[C@H]3COC(=O)[C@H]23)OCO4)cc(OC)c1O (stereo partly drawn),8.3 µM,6.73 µM,7.81 µM,1.48,1.12 µM,44.4 µM,1.62 µM,
